The values below come from ChEMBL document CHEMBL3108734, “Identification of a new scaffold for hsp90 C-terminal inhibition” (ACS Med Chem Lett, 2014).

Assay [1] is described as follows: Antiproliferative activity against human SKBR3 cells after 72 hrs by MTS assay. To be noted: SK-BR-3, 72 h. In kind it is functional, cell-based. The procedure, abridged:
(§1)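 IC50 values for growth inhibition were derived from assays run in triplicate. Values are mean ± standard deviation of at least two separate experiments.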

The test system of another assay is MCF7. The assay is described as follows: Antiproliferative activity against human MCF7 cells after 72 hrs by MTS assay. The class given is functional, cell-based. To be noted: MCF7, 72 h. In short, it runs like this: as §1
In assay [2] the target is Heat shock protein HSP 90-beta (Homo sapiens) (UniProt P08238). As to the kind of experiment: Inhibition of HSP90 in human MCF7 cells assessed as degradation of p-Akt at 1 to 10 uM after 24 hrs by Western blotting analysis. The class given is cell-based. In short, it runs like this: (§2)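 MCF-7 breast cancer cells were treated with compound at the concentrations shown, then lysed. Lysates were analysed by Western blot for the Hsp90-dependent clients Her2, Raf-1 and p-Akt, with actin as the Hsp90-independent control. Geldanamycin (0.5 μM) served as positive control and DMSO as negative control.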
Heat shock protein HSP 90-beta (Homo sapiens), sequence (P08238 whole entry): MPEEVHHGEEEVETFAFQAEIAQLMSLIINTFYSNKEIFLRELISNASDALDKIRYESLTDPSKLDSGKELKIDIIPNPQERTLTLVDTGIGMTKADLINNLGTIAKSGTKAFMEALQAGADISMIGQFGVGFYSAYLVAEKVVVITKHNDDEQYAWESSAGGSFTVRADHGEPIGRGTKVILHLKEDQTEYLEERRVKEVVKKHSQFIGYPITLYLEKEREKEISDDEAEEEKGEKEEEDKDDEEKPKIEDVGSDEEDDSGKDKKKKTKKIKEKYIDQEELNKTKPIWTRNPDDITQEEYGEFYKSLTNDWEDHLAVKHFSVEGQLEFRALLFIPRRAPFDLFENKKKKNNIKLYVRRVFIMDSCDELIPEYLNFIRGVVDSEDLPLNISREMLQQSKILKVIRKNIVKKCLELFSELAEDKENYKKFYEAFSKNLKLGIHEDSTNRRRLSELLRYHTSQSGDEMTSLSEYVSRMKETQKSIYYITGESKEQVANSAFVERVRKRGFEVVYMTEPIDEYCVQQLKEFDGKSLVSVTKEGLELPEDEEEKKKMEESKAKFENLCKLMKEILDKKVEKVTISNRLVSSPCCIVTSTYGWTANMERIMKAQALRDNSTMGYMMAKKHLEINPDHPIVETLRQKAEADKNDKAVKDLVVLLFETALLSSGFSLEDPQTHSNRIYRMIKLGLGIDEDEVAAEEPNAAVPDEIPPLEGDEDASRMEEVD

Assay [3] shares this target. As to the kind of experiment: Inhibition of HSP90 in human MCF7 cells assessed as degradation of Raf-1 at 1 to 10 uM after 24 hrs by Western blotting analysis. The class given is cell-based. In short, it runs like this: as §2
For assay [4] the target is unchanged. The assay is described as follows: Inhibition of HSP90 in human MCF7 cells assessed as degradation of Her-2 at 1 to 10 uM after 24 hrs by Western blotting analysis. The class given is cell-based. In short, it runs like this: as §2
The target is the same in assay [5]. As to the kind of experiment: Inhibition of HSP90 in human MCF7 cells assessed as degradation of p-Akt after 24 hrs by Western blotting analysis. In kind it is cell-based. The procedure, abridged:
as §2

For assay [6] the target is unchanged. As to the kind of experiment: Inhibition of HSP90 in human MCF7 cells assessed as degradation of Her-2 after 24 hrs by Western blotting analysis. The class given is cell-based. The procedure, abridged: as §2
Assay [7] has the same target. The assay is described as follows: Inhibition of HSP90 in human MCF7 cells assessed as degradation of Raf-1 after 24 hrs by Western blotting analysis. In kind it is cell-based. In short, it runs like this: as §2

Activity calls are given as the source filed them. No cut-off for these calls is given here.

Regarding `Cc1ccc(C(=O)Nc2cccc(-c3ccc(OC4CCN(C)CC4)cc3)c2)cc1`, the values for the IC50 (in assay [1]; with MCF7) were 5.27 µM and 3.92 µM, respectively.
The corresponding values for `COc1cccc(C(=O)Nc2cccc(-c3ccc(OC4CCN(C)CC4)cc3)c2)c1` are 8.36 µM and 4.5 µM.
On the same counts, the results for `COc1ccc(C(=O)Nc2cccc(-c3ccc(OC4CCN(C)CC4)cc3)c2)cc1` are 10.1 µM and 5.52 µM.
The corresponding values for `CN1CCC(Oc2ccc(-c3cccc(NC(=O)c4ccc(C(C)(C)C)cc4)c3)cc2)CC1` are 1.51 µM and 3.45 µM.
For the compound `Cc1cccc(C(=O)Nc2cccc(-c3ccc(OC4CCN(C)CC4)cc3)c2)c1`, the IC50 worked out at 11.4 µM in assay [1] and 7.73 µM in the assay with MCF7.
On the same counts, the results for `CN1CCC(Oc2ccc(-c3cccc(NC(=O)c4cc(Cl)cc(Cl)c4)c3)cc2)CC1` are 4.23 µM and 3.72 µM.
In the case of `CC(C)=CCc1cc(C(=O)Nc2cccc(-c3ccc(OC4CCN(C)CC4)cc3)c2)ccc1O`, the inhibition entry in assay [2], in assay [3] and in assay [4] was “Active” each time. For the same compound, the IC50 in assay [1] was 2.94 µM; in the assay on MCF7, 2.21 µM.
In the case of `CN1CCC(Oc2ccc(-c3cccc(NC(=O)c4cccc5ccccc45)c3)cc2)CC1`, the IC50 in assay [1] came out at 1.64 µM; in the assay on MCF7, 1.1 µM.
With `CN1CCC(Oc2ccc(-c3cccc(NC(=O)c4ccccc4Cl)c3)cc2)CC1`, the IC50 in assay [1] was found to be 7.87 µM; with MCF7 it was 5.17 µM.
Take `CN1CCC(Oc2ccc(-c3cccc(NC(=O)c4cccc(Cl)c4)c3)cc2)CC1`: the figures for the IC50 (in assay [1]; in the assay on MCF7) were 4.29 µM and 2.11 µM, respectively.
In assay [1], `CO[C@@H]1[C@@H](OC(N)=O)[C@@H](O)[C@H](Oc2ccc3c(O)c(NC(=O)c4ccc(O)c(CC=C(C)C)c4)c(=O)oc3c2C)OC1(C)C` [NOVOBIOCIN] yielded an IC50 of 700 µM.
As for `CN1CCC(Oc2ccc(-c3cccc(NC(=O)c4ccc5ccccc5c4)c3)cc2)CC1`, the IC50 in assay [1] came to 2.09 µM; in the assay with MCF7, 1.66 µM.
Consider `COc1cccc(-c2cc(C(=O)Nc3cccc(-c4ccc(OC5CCN(C)CC5)cc4)c3)ccc2OC)c1`, for which the values for the IC50 (in assay [1]; in the assay on MCF7) were 3.47 µM and 2.71 µM, respectively.
For `CC(=O)Oc1ccc(C(=O)Nc2cccc(-c3ccc(OC4CCN(C)CC4)cc3)c2)cc1CC=C(C)C`, the concentration for half-maximal inhibition (IC50) in assay [1] was determined as 3.65 µM; in the assay on MCF7, 1.45 µM.
In the case of `CN1CCC(Oc2ccc(-c3cccc(NC(=O)c4ccc(Cl)cc4)c3)cc2)CC1`, the figures for the IC50 (in assay [1]; with MCF7) were 3.63 µM and 2.23 µM, respectively.
The corresponding values for `CN1CCC(Oc2ccc(-c3cccc(NC(=O)c4ccc(Cl)c(Cl)c4)c3)cc2)CC1` are 2.24 µM and 2.17 µM.
For `CN1CCC(Oc2ccc(-c3cccc(NC(=O)c4ccc(Br)cc4)c3)cc2)CC1`, the inhibition entry in assay [5], in assay [6] and in assay [7] was “Dose-dependent effect” throughout. Moreover, the IC50 was determined as 1.94 µM in assay [1] and 0.88 µM in the assay with MCF7.
Regarding `CN1CCC(Oc2ccc(-c3cccc(NC(=O)c4ccc(Cl)cc4Cl)c3)cc2)CC1`, the IC50 in assay [1] worked out at 5.91 µM; in the assay on MCF7, 3.93 µM.
`CN1CCC(Oc2ccc(-c3cccc(NC(=O)c4ccccc4)c3)cc2)CC1`: the figures for the concentration for half-maximal inhibition (IC50) (in assay [1]; with MCF7) were 18.9 µM and 12 µM, respectively.
